Measured values taken from ChEMBL document CHEMBL4004832, “Synthesis, surfactant properties and antimicrobial activities of methyl glycopyranoside ethers” (2017).
≈ marks a conversion by molar mass, not a printed value.

Key:
[1] = Surfactant property of the compound in aqueous solution assessed as critical micelle concentration or minimal hydrotropic concentration
Summary of the method: (§1)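 Surface tension of aqueous solutions was measured by a rod method based on the Wilhelmy plate. Water was progressively concentrated with a stock surfactant solution at constant volume. At each concentration, readings continued until stable (SD of the last 5 values 0.2 mN/m). MHC or CMC and the plateau γsat were taken from the tension vs concentration curves.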

Listeria monocytogenes [2] = assay: Antibacterial activity against Listeria monocytogenes CIP 103575 after 18 hrs by broth microdilution assay; assay type: functional; conditions: CIP 103575, 18 h
Summary of the method: (§2)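 Broth MIC testing on Gram-positive strains followed CLSI M100-S17 recommendations. […] Values are in mmol/L. Amoxicillin was the control for Listeria and Enterococcus strains and oxacillin for S. aureus strains.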

Staphylococcus aureus [3] = assay: Antibacterial activity against Staphylococcus aureus ATCC 29213 after 18 hrs by broth microdilution assay; assay type: functional; conditions: ATCC 29213, 18 h; summary of the method: as §2
Enterococcus faecalis [4] = assay: Antibacterial activity against Enterococcus faecalis ATCC 29212 after 18 hrs by broth microdilution assay; assay type: functional; conditions: ATCC 29212, 18 h; summary of the method: as §2
Listeria monocytogenes [5] = assay: Antibacterial activity against Listeria monocytogenes isolate 015189074801 after 18 hrs by broth microdilution assay; assay type: functional; conditions: isolate 015189074801, 18 h; summary of the method: as §2
Listeria monocytogenes [6] = assay: Antibacterial activity against Listeria monocytogenes isolate 015170199001 after 18 hrs by broth microdilution assay; assay type: functional; conditions: isolate 015170199001, 18 h; summary of the method: as §2
Listeria monocytogenes [7] = assay: Antibacterial activity against Listeria monocytogenes isolate 015181840701 after 18 hrs by broth microdilution assay; assay type: functional; conditions: isolate 015181840701, 18 h; summary of the method: as §2
Enterococcus faecalis [8] = assay: Antibacterial activity against Enterococcus faecalis isolate 015206179901 after 18 hrs by broth microdilution assay; assay type: functional; conditions: isolate 015206179901, 18 h; summary of the method: as §2
Enterococcus faecium [9] = assay: Antibacterial activity against Enterococcus faecium CIP 103510 after 18 hrs by broth microdilution assay; assay type: functional; conditions: CIP 103510, 18 h
Summary of the method: (§3)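 Enterococcus faecium strains (reference, clinical isolates, VanA isolate) tested by MIC following CLSI recommendations (M100-S17), with amoxicillin as control. […] Values are expressed in mmol/L.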

Enterococcus faecium [10] = assay: Antibacterial activity against […] Enterococcus faecium isolate 0151850763 after 18 hrs by broth microdilution assay; assay type: functional; conditions: isolate 0151850763, 18 h; summary of the method: as §3
Enterococcus faecium [11] = assay: Antibacterial activity against Enterococcus faecium isolate 015205731401 after 18 hrs by broth microdilution assay; assay type: functional; conditions: isolate 015205731401, 18 h; summary of the method: as §2
Enterococcus faecium [12] = assay: Antibacterial activity against Enterococcus faecium isolate 015205261801 after 18 hrs by broth microdilution assay; assay type: functional; conditions: isolate 015205261801, 18 h; summary of the method: as §3
[13] = Surfactant property of the compound in water assessed as critical micelle concentration or minimal hydrotropic concentration by platinum rod based tensiometric method; summary of the method: as §1
Staphylococcus aureus [14] = assay: Antibacterial activity against Staphylococcus aureus ATCC 25923 after 18 hrs by broth microdilution assay; assay type: functional; conditions: ATCC 25923, 18 h
Summary of the method: (§4)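 Staphylococcus aureus reference strains and methicillin- and daptomycin-resistant isolates tested by MIC according to CLSI guidance (M100-S17), with oxacillin as control. The endpoint is the lowest concentration with no growth in all replicates versus a negative control at 18 h. Values are reported in mmol/L.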

Staphylococcus aureus [15] = assay: Antibacterial activity against methicillin-resistant Staphylococcus aureus LAC USA300 after 18 hrs by broth microdilution assay; assay type: functional; summary of the method: as §4
Staphylococcus aureus [16] = assay: Antibacterial activity against methicillin-resistant Staphylococcus aureus Mu3 after 18 hrs by broth microdilution assay; assay type: functional; conditions: Mu3, 18 h; summary of the method: as §4
Staphylococcus aureus [17] = assay: Antibacterial activity against methicillin-resistant Staphylococcus aureus isolate HT 2004-0012 after 18 hrs by broth microdilution assay; assay type: functional; conditions: isolate HT 2004-0012, 18 h; summary of the method: as §4
Staphylococcus aureus [18] = assay: Antibacterial activity against methicillin-resistant Staphylococcus aureus isolate LY 1999-0053 after 18 hrs by broth microdilution assay; assay type: functional; conditions: isolate LY 1999-0053, 18 h; summary of the method: as §4
Staphylococcus aureus [19] = assay: Antibacterial activity against methicillin-resistant Staphylococcus aureus isolate HT 2002-0417 after 18 hrs by broth microdilution assay; assay type: functional; conditions: isolate HT 2002-0417, 18 h; summary of the method: as §4
Staphylococcus aureus [20] = assay: Antibacterial activity against methicillin-resistant Staphylococcus aureus isolate HT 2006-1004 after 18 hrs by broth microdilution assay; assay type: functional; conditions: isolate HT 2006-1004, 18 h; summary of the method: as §4
Staphylococcus aureus [21] = assay: Antibacterial activity against daptomycin-resistant Staphylococcus aureus isolate ST 2015-0188 after 18 hrs by broth microdilution assay; assay type: functional; conditions: isolate ST 2015-0188, 18 h; summary of the method: as §4
Staphylococcus aureus [22] = assay: Antibacterial activity against daptomycin-resistant Staphylococcus aureus isolate ST 2014-1288 after 18 hrs by broth microdilution assay; assay type: functional; conditions: isolate ST 2014-1288, 18 h; summary of the method: as §4
Staphylococcus aureus [23] = assay: Antibacterial activity against daptomycin-resistant Staphylococcus aureus isolate ST 2015-0989 after 18 hrs by broth microdilution assay; assay type: functional; conditions: isolate ST 2015-0989, 18 h; summary of the method: as §4
Escherichia coli = assay: Antibacterial activity against Escherichia coli ATCC 8739 after 18 hrs by broth microdilution assay; assay type: functional; conditions: ATCC 8739, 18 h
Pseudomonas aeruginosa = assay: Antibacterial activity against Pseudomonas aeruginosa ATCC 27853 after 18 hrs by broth microdilution assay; assay type: functional; conditions: ATCC 27853, 18 h
Listeria monocytogenes [24] = assay: Bactericidal activity against Listeria monocytogenes CIP 103575 after 18 hrs by broth microdilution assay; assay type: functional
Summary of the method: (§5)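 MBC is the lowest concentration giving at least 99.9% reduction of the initial inoculum. Values are in mmol/L.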

Staphylococcus aureus [25] = assay: Bactericidal activity against Staphylococcus aureus ATCC 29213 after 18 hrs by broth microdilution assay; assay type: functional; summary of the method: as §5
Enterococcus faecalis [26] = assay: Bactericidal activity against Enterococcus faecalis ATCC 29212 after 18 hrs by broth microdilution assay; assay type: functional; summary of the method: as §5

CCCCCCCCCCCC(=O)OC[C@H]1O[C@H](OC)[C@H](O)[C@@H](O)[C@@H]1O
CMC [1]: 0.052 mmol/L
MIC (Listeria monocytogenes [2]): 80 µM (≈ 30.1 µg/mL)
MIC (Staphylococcus aureus [3]): 320 µM (≈ 120 µg/mL)

CCCCCCCCCCCCO[C@@H]1O[C@H](CO)C(O[C@H]2O[C@H](CO)[C@@H](O)[C@H](O)[C@H]2O)[C@H](O)[C@H]1O (single isomer, unassigned)
CMC [1]: 0.2 mmol/L

CCCCCCCCCCCCOC[C@H]1OC(O)[C@H](O)[C@@H](O)[C@@H]1O (stereo not given in full)
CMC [1]: 0.5 mmol/L

CC1(C)S[C@@H]2[C@H](NC(=O)[C@H](N)c3ccc(O)cc3)C(=O)N2[C@H]1C(=O)O [AMOXICILLIN]
MIC (Listeria monocytogenes [2]): 2 µM (≈ 0.731 µg/mL)
MIC (Enterococcus faecalis [4]): 2 µM (≈ 0.731 µg/mL)
MIC (Listeria monocytogenes [5]): 2 µM (≈ 0.731 µg/mL)
MIC (Listeria monocytogenes [6]): 4 µM (≈ 1.46 µg/mL)
MIC (Listeria monocytogenes [7]): 2 µM (≈ 0.731 µg/mL)
MIC (Enterococcus faecalis [8]): 2 µM (≈ 0.731 µg/mL)
MIC (Enterococcus faecium [9]): 60 µM (≈ 21.9 µg/mL)
MIC (Enterococcus faecium [10]): 500 µM (≈ 183 µg/mL)
MIC (Enterococcus faecium [11]): 250 µM (≈ 91.4 µg/mL)
MIC (Enterococcus faecium [12]): 250 µM (≈ 91.4 µg/mL)

CCCCCCCCCCCCOC[C@H]1O[C@H](OC)[C@H](O)[C@@H](O)[C@H]1O
CMC [13]: 0.47 mmol/L
MIC (Listeria monocytogenes [2]): 180 µM (≈ 65.3 µg/mL)
MIC (Staphylococcus aureus [3]): > 710 µM
MIC (Enterococcus faecalis [4]): 180 µM (≈ 65.3 µg/mL)
MIC (Listeria monocytogenes [5]): 180 µM (≈ 65.3 µg/mL)
MIC (Listeria monocytogenes [6]): 180 µM (≈ 65.3 µg/mL)
MIC (Listeria monocytogenes [7]): 180 µM (≈ 65.3 µg/mL)
MIC (Enterococcus faecalis [8]): 180 µM (≈ 65.3 µg/mL)
MIC (Enterococcus faecium [9]): > 710 µM
MIC (Enterococcus faecium [10]): 350 µM (≈ 127 µg/mL)
MIC (Enterococcus faecium [11]): 90 µM (≈ 32.6 µg/mL)
MIC (Enterococcus faecium [12]): 20 µM (≈ 7.25 µg/mL)
MIC (Staphylococcus aureus [14]): > 710 µM
MIC (Staphylococcus aureus [15]): > 710 µM
MIC (Staphylococcus aureus [16]): > 710 µM
MIC (Staphylococcus aureus [17]): > 710 µM
MIC (Staphylococcus aureus [18]): > 710 µM
MIC (Staphylococcus aureus [19]): > 710 µM
MIC (Staphylococcus aureus [20]): > 710 µM
MIC (Staphylococcus aureus [21]): > 710 µM
MIC (Staphylococcus aureus [22]): > 710 µM
MIC (Staphylococcus aureus [23]): > 710 µM

CCCCCCCCCCCCO[C@H]1O[C@H](CO)C(O[C@H]2O[C@H](CO)[C@@H](O)[C@H](O)[C@H]2O)[C@H](O)[C@H]1O (single isomer, unassigned)
CMC [1]: 0.15 mmol/L

CCCCCCCCCCC[C@@H]1OC[C@H]2O[C@H](OC)[C@H](O)[C@@H](O)[C@@H]2O1
CMC [13]: > 0.06 mmol/L

CCCCCCCCCCCC(=O)OC[C@H]1O[C@H](O[C@H]2[C@H](O)[C@@H](O)C(O)O[C@@H]2CO)[C@H](O)[C@@H](O)[C@@H]1O (stereo not given in full)
CMC [1]: 0.24 mmol/L

Cc1onc(-c2ccccc2)c1C(=O)N[C@@H]1C(=O)N2[C@@H]1SC(C)(C)[C@@H]2C(=O)O [OXACILLIN]
MIC (Staphylococcus aureus [3]): 1 µM (≈ 0.401 µg/mL)
MIC (Staphylococcus aureus [14]): 50 µM (≈ 20.1 µg/mL)
MIC (Staphylococcus aureus [15]): 160 µM (≈ 64.2 µg/mL)
MIC (Staphylococcus aureus [16]): 640 µM (≈ 257 µg/mL)
MIC (Staphylococcus aureus [17]): 80 µM (≈ 32.1 µg/mL)
MIC (Staphylococcus aureus [18]): 160 µM (≈ 64.2 µg/mL)
MIC (Staphylococcus aureus [19]): 160 µM (≈ 64.2 µg/mL)
MIC (Staphylococcus aureus [20]): 320 µM (≈ 128 µg/mL)
MIC (Staphylococcus aureus [21]): 160 µM (≈ 64.2 µg/mL)
MIC (Staphylococcus aureus [22]): 160 µM (≈ 64.2 µg/mL)
MIC (Staphylococcus aureus [23]): 320 µM (≈ 128 µg/mL)

CCCCCCC[C@@H]1OC[C@H]2O[C@H](OC)[C@H](O)[C@@H](O)[C@@H]2O1
CMC [13]: 2.5 mmol/L
MIC (Escherichia coli): > 4000 µM
MIC (Pseudomonas aeruginosa): > 4000 µM
MIC (Listeria monocytogenes [2]): 2000 µM (≈ 609 µg/mL)
MIC (Staphylococcus aureus [3]): > 4000 µM
MIC (Enterococcus faecalis [4]): > 4000 µM

CCCCCCCCCCCC(=O)OC[C@H]1O[C@H](O[C@]2(CO)O[C@H](CO)[C@@H](O)[C@@H]2O)[C@H](O)[C@@H](O)[C@@H]1O
CMC [1]: 0.25 mmol/L

CCCCCCCCCCOC[C@H]1O[C@H](OC)[C@H](O)[C@@H](O)[C@@H]1O
CMC [13]: 0.277 mmol/L
MIC (Listeria monocytogenes [2]): 500 µM (≈ 167 µg/mL)
MBC<=99.9 (Listeria monocytogenes [24]): 500 µM (≈ 167 µg/mL)
MIC (Staphylococcus aureus [3]): 2000 µM (≈ 669 µg/mL)
MBC<=99.9 (Staphylococcus aureus [25]): 2000 µM (≈ 669 µg/mL)
MIC (Enterococcus faecalis [4]): 500 µM (≈ 167 µg/mL)
MBC<=99.9 (Enterococcus faecalis [26]): 500 µM (≈ 167 µg/mL)
